# Results taken from ChEMBL document CHEMBL2390931, “Synthesis and antifungal activity of some s-mercaptotriazolobenzothiazolyl amino acid derivatives” (2013).
# Active and inactive are the calls of the source. No cut-off for these calls is given here.
# Key:
# Type in all cases: functional
# Aspergillus flavus [1] = experiment: Antifungal activity against Aspergillus flavus up to 24 hrs
# How it was run: (§1)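 MFC in tubes of standardized spore suspension (10⁴ CFU/mL) of clinical isolates, each dosed with compound at increasing concentrations starting from the MIC. Controls: solvent at its highest level, and fluconazole. CFU counted and viability checked at intervals over 0–24 h. MFC is the lowest concentration killing about 99% of viable CFU.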
# Aspergillus flavus [2] = experiment: Antifungal activity against Aspergillus flavus by agar diffusion technique
# How it was run: (§2)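 Clinical isolates (A. flavus mold; C. albicans yeast), spore suspension standardized at 10⁴ CFU/mL. DMSO stocks diluted to a concentration series. Approximate MIC by agar diffusion (well technique), taken as the concentration giving minimal inhibition around the well.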
# Candida albicans [3] = experiment: Antifungal activity against Candida albicans at 500 ppm; conditions: read-out: DIZ
# How it was run: (§3)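 Agar well diffusion against clinical isolates (A. flavus mold; C. albicans yeast); standardized spore suspension 10⁴ CFU/mL. Compounds dissolved in DMSO as a parent stock, diluted to test levels (100, 300, 500, 1000 ppm).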
# Aspergillus flavus [4] = experiment: Antifungal activity against Aspergillus flavus at 500 ppm; how it was run: as §3
# Candida albicans [5] = experiment: Antifungal activity against Candida albicans up to 24 hrs; how it was run: as §1
# Aspergillus flavus [6] = experiment: Antifungal activity against Aspergillus flavus at 1000 ppm; conditions: read-out: DIZ; how it was run: as §3
# Aspergillus flavus [7] = experiment: Antifungal activity against Aspergillus flavus at 300 ppm; how it was run: as §3
# Candida albicans [8] = experiment: Antifungal activity against Candida albicans by agar diffusion technique; how it was run: as §2
# Candida albicans [9] = experiment: Antifungal activity against Candida albicans at 1000 ppm; conditions: read-out: DIZ; how it was run: as §3
# Candida albicans [10] = experiment: Antifungal activity against Candida albicans at 100 ppm; how it was run: as §3
# Candida albicans [11] = experiment: Antifungal activity against Candida albicans at 300 ppm; how it was run: as §3
# Aspergillus flavus [12] = experiment: Antifungal activity against Aspergillus flavus at 100 ppm
# How it was run: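 Clinical isolate of A. flavus (mold) tested by agar diffusion, well technique, using a standardized spore suspension of 10⁴ CFU/mL. Compounds were dissolved in dimethylsulphoxide and diluted from a parent stock.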
SMILES,MFC (Aspergillus flavus [1]),MIC (Aspergillus flavus [2]),zone of inhibition at 500 ppm (Candida albicans [3]),zone of inhibition at 500 ppm (Aspergillus flavus [4]; read-out: DIZ),MFC (Candida albicans [5]),zone of inhibition at 1000 ppm (Aspergillus flavus [6]),diameter of the inhibition zone (DIZ) (Aspergillus flavus [7]),MIC (Candida albicans [8]),zone of inhibition at 1000 ppm (Candida albicans [9]),zone of inhibition at 100 ppm (Candida albicans [10]; read-out: DIZ),zone of inhibition at 300 ppm (Candida albicans [11]; read-out: DIZ),diameter of the inhibition zone (DIZ) (Aspergillus flavus [12]),diameter of the inhibition zone (DIZ) (Aspergillus flavus [4]),diameter of the inhibition zone (DIZ) (Candida albicans [10]),diameter of the inhibition zone (DIZ) (Candida albicans [11])
Sc1nc2ccccc2s1 [2-MERCAPTOBENZOTHIAZOLE],inactive,500 µg/mL,10 mm,< 10 mm,500 µg/mL,10 mm,inactive,100 µg/mL,> 16 mm,< 10 mm,< 10 mm,inactive,–,–,–
COC(=O)[C@H](CCSC)NC(=O)CCn1nc2sc3ccccc3n2c1=S,inactive,1000 µg/mL,< 10 mm,–,inactive,< 10 mm,inactive,500 µg/mL,10 mm,–,–,inactive,inactive,inactive,inactive
